The results in this text go back to ChEMBL document CHEMBL5321288, “Proteolytically Stable Diaza-Peptide Foldamers Mimic Helical Hot Spots of Protein-Protein Interactions and Act as Natural Chaperones” (J Med Chem, 2023).

The source made the active and inactive calls. The rule behind the calls is not given here. Starred links: 1 amine or outer side, 2 acyl side, 3 side chain; linkers in the order of their positions; H or OH if unused. Non-standard residues stand in square brackets, D forms with d. Residues, ends and D or L forms follow the SMILES beside them. *: point of attachment. X3 = C[C@H](O)CN(N[*:1])C(=O)NN(CCCCN)C(=O)[*:2]; X2 = CC(C)CN(NC(=O)N(C)N[*:1])C(=O)[*:2]; X1 = C[C@H](O)CN(N)C(=O)NN(CCCCN)C(=O)*

The target in data set [1] is Amyloid-beta precursor protein (Homo sapiens) (UniProt P05067). The experiment in a line: Inhibition of Amyloid beta (1 to 42) (unknown origin) fibril formation assessed as decrease in factor of rate constants of secondary nucleation(k2)/elongation(K+) at 10 to 1 ratio of compound to amyloid beta (1 to 42) incubated for 48 hrs ThT assay.
Sequence of Amyloid-beta precursor protein (Homo sapiens) (P05067 whole entry): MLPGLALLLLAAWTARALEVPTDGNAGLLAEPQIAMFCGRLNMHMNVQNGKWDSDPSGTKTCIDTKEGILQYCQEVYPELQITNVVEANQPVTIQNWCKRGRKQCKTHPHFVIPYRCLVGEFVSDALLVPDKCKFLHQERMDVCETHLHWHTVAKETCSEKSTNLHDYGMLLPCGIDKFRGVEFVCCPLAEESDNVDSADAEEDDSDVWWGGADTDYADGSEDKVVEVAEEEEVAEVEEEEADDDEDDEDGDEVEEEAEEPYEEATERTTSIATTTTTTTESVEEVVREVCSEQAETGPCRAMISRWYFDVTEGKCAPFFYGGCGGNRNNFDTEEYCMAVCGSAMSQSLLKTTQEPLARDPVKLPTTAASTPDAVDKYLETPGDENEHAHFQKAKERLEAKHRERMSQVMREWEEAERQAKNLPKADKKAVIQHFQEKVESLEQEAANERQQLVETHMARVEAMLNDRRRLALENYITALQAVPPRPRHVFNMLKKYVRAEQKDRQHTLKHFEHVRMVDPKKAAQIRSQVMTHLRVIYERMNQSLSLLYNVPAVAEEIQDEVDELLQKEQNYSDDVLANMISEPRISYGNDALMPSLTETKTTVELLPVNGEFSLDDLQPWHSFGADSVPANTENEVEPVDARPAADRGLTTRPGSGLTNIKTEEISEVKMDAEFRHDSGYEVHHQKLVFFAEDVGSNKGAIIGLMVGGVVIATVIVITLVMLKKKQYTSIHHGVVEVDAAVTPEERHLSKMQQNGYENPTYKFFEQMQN
Data set [2] has as its target T1, Islet amyloid polypeptide (Homo sapiens) (UniProt P10997).
T1 sequence (whole entry): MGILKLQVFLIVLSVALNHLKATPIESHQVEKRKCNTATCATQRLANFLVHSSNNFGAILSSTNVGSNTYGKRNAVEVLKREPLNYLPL
The experiment in a line: Inhibition of hIAPP aggregation assessed as ThT fluorescence intensity at 10 to 1 ratio of compound to hIAPP by ThT fluorescence spectroscopy.

The target in data set [3] is Amyloid-beta precursor protein (Homo sapiens) (UniProt P05067). Kind of data set: Inhibition of Amyloid beta (1 to 42) (unknown origin) fibril formation assessed as decrease in parallel beta sheet content at 125 uM measured upto 5 hrs by CD analysis. A digest of the protocol:
(§1)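 CD at 25 °C, 195–250 nm, 0.1 cm cell, 50 nm/min, 0.1 nm resolution, five scans averaged. Aβ1-42 or Aβ1-28 at 25 μM with inhibitor at 125 μM, spectra taken at time points up to 5 h. Buffer or inhibitor spectrum subtracted, then smoothing. Secondary structure from 200–250 nm by BeStSel deconvolution.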

Data set [4] can be described thus: Plasma stability in human plasma assessed as degraded peptide at 1 uM measured after 2 hrs by UPLC-MS/MS analysis. The format is ADME, cell-free. Summed up: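 Compound at 1 μM in human plasma at 37 °C, duplicate. Sampled at 0, 15, 30, 45, 60 and 120 min. Analysed by reversed-phase UPLC, C18 at 40 °C, 4 min gradient of 0.1% formic acid in water/acetonitrile.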

Data set [5] deals with Amyloid-beta precursor protein (Homo sapiens) (UniProt P05067). The experiment in a line: Inhibition of Amyloid beta (1 to 42) (unknown origin) aggregation assessed as reduction in experimental fluorescence platea at 10 to 1 ratio of compound to amyloid beta (1 to 42) incubated for 48 hrs fluorescence-detected ThT-binding assay. Further details: scale not given: the % may be the effect or the level left.

Data set [6] shares this target. The experiment in a line: Inhibition of Amyloid beta (1 to 42) (unknown origin) fibril formation assessed as decrease in factor of rate constants of secondary nucleation(k2)/elongation(K+) at 1 to 1 ratio of compound to amyloid beta (1 to 42) incubated for 48 hrs ThT assay.
The species named for the next data set is Homo sapiens. Kind of data set: Inhibition of Amyloid beta (1 to 28) (unknown origin) fibril formation assessed as ratio of alpha-helical to beta strand at 125 uM measured upto 5 hrs by CD spectra analysis (reference value: 0.39). A digest of the protocol: as §1
Data set [7] deals with Amyloid-beta precursor protein (Homo sapiens) (UniProt P05067). The experiment in a line: Inhibition of Amyloid beta (1 to 42) (unknown origin) aggregation assessed as extension of time of the half aggregation at 10 to 1 ratio of compound to amyloid beta (1 to 42) incubated for 48 hrs fluorescence-detected ThT-binding assay. Further details: scale not given: the % may be the effect or the level left.

Data set [8] in a line: Cytotoxicity against rat brain endothelial cells assessed as viability at 1 to 100 ug/ml measured after 1 hr by MTT assay. Conditions: endothelial cell, dose 1-100 µg/ml. It is filed as toxicity, cell-based. (In general: Formazan colour is commonly taken as a measure of viable cells.)
A short description of data set [9]: Apparent permeability of the compound in apical to basolateral side in rat blood-brain barrier model at 10 uM. It is filed as ADME, tissue-based. Conditions: not told. A digest of the protocol:
(§2)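 Rat in vitro BBB model; peptide applied at 5 or 10 μM, co-incubated with Lucifer yellow as integrity standard, solutions in low-binding tubes. Transport measured apical-to-basal and basal-to-apical, in triplicate. Apical and basal samples quantified by LC-MS/MS to give apparent permeability (Papp).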

A short description of data set [10]: Apparent permeability of the compound in apical to basolateral side in rat blood-brain barrier model at 5 uM. It is filed as ADME, tissue-based. To be noted: not told. Summed up: as §2

Consider H-TKSYWKALG-NH2, for which the Ratio was determined as 100 in data set [1] and 0.66 in the data set filed under Homo sapiens. For the same compound, the inhibition result in [2] and in data set [6] was “inactive” in each case. The inhibition entry in data set [3] was “Active”. Moreover, in [4], the metabolised at 2 h, 1 µM is 99%. Further, the Activity in data set [5] turned out to be 59%; in data set [7] it was 209%.
`CC(=O)N[C@H](C(=O)N[C@@H](CCCCN)C(=O)N[C@@H](CO)C(=O)NN(Cc1ccc(O)cc1)C(=O)NN(CCc1c[nH]c2ccccc12)C(=O)N[C@@H](CCCCN)C(=O)N[C@@H](C)C(=O)N[C@@H](CC(C)C)C(=O)NCC(N)=O)[C@@H](C)O`: the Activity in data set [5] was 56%; in data set [7], 102%.
In the case of `CC(=O)N[C@H](C(=O)N[C@@H](CCCCN)C(=O)N[C@@H](CO)C(=O)NN(Cc1ccc(O)cc1)C(=O)NN(CCc1c[nH]c2ccccc12)C(=O)N[C@@H](CCCCN)C(=O)NN(C)C(=O)NN(CC(C)C)C(=O)NCC(N)=O)[C@@H](C)O`, the Activity in data set [5] was determined as 55%; in data set [7], 34%.
In the case of `CC(=O)NN(C[C@H](C)O)C(=O)NN(CCCCN)C(=O)N[C@@H](CO)C(=O)N[C@@H](Cc1ccc(O)cc1)C(=O)N[C@@H](Cc1c[nH]c2ccccc12)C(=O)N[C@@H](CCCCN)C(=O)N[C@@H](C)C(=O)N[C@@H](CC(C)C)C(=O)NCC(N)=O` (Ac-[X3]SYWKALG-NH2), the Activity came out at 36% in data set [5] and 107% in data set [7].
With `CC(=O)N[C@H](C(=O)N[C@@H](CCCCN)C(=O)N[C@@H](CO)C(=O)N[C@@H](Cc1ccc(O)cc1)C(=O)N[C@@H](Cc1c[nH]c2ccccc12)C(=O)N[C@@H](CCCCN)C(=O)NN(C)C(=O)NN(CC(C)C)C(=O)NCC(N)=O)[C@@H](C)O` (Ac-TKSYWK[X2]G-NH2), the Activity came out at 30% in data set [5] and 59% in [7].
Take `CC(=O)NN(C[C@H](C)O)C(=O)NN(CCCCN)C(=O)N[C@@H](CO)C(=O)NN(Cc1ccc(O)cc1)C(=O)NN(CCc1c[nH]c2ccccc12)C(=O)N[C@@H](CCCCN)C(=O)NN(C)C(=O)NN(CC(C)C)C(=O)NCC(N)=O`: the Activity in [5] was determined as 41%; in [7] it was 42%.
Turning to `CC(C)CN(NC(=O)N(C)NC(=O)[C@H](CCCCN)NC(=O)[C@H](Cc1c[nH]c2ccccc12)NC(=O)[C@H](Cc1ccc(O)cc1)NC(=O)[C@H](CO)NC(=O)[C@H](CCCCN)NC(=O)[C@@H](N)[C@@H](C)O)C(=O)NCC(N)=O` (H-TKSYWK[X2]G-NH2), the Activity in [5] was found to be 60%; in data set [7], 36%.
Consider `CC(C)C[C@H](NC(=O)[C@H](C)NC(=O)[C@H](CCCCN)NC(=O)[C@H](Cc1c[nH]c2ccccc12)NC(=O)[C@H](Cc1ccc(O)cc1)NC(=O)[C@H](CO)NC(=O)N(CCCCN)NC(=O)N(N)C[C@H](C)O)C(=O)NCC(N)=O` (X1-SYWKALG-NH2), for which, in data set [2], the inhibition entry is “inactive”. Besides, the Activity in data set [5] was 54%; in [7], 193%.
Turning to `CC(=O)NN(C[C@H](C)O)C(=O)NN(CCCCN)C(=O)N[C@@H](CO)C(=O)NN(Cc1ccc(O)cc1)C(=O)NN(CCc1c[nH]c2ccccc12)C(=O)N[C@@H](CCCCN)C(=O)N[C@@H](C)C(=O)N[C@@H](CC(C)C)C(=O)NCC(N)=O`, the Activity in data set [5] turned out to be 62%; in data set [7] it was 72%.
On to `CC(=O)NN(C[C@H](C)O)C(=O)NN(CCCCN)C(=O)N[C@@H](CO)C(=O)N[C@@H](Cc1ccc(O)cc1)C(=O)N[C@@H](Cc1c[nH]c2ccccc12)C(=O)N[C@@H](CCCCN)C(=O)NN(C)C(=O)NN(CC(C)C)C(=O)NCC(N)=O` (Ac-[X3]SYWK[X2]G-NH2), for which the inhibition entry in data set [2] is “inactive”. In addition, the Activity in data set [5] turned out to be 41%; in data set [7], 30%.
Take `CC(C)CN(NC(=O)N(C)NC(=O)[C@H](CCCCN)NC(=O)[C@H](Cc1c[nH]c2ccccc12)NC(=O)[C@H](Cc1ccc(O)cc1)NC(=O)[C@H](CO)NC(=O)N(CCCCN)NC(=O)N(N)C[C@H](C)O)C(=O)NCC(N)=O` (X1-SYWK[X2]G-NH2): the Ratio in data set [1] turned out to be 1e+09; in [6], 10; in the data set listed under Homo sapiens, 2.16. Moreover, the inhibition entry in data set [2] was “inactive”. Besides, the Activity result in [8] was “Non-Toxic”; in [5] it was 57%; in data set [7], 254%. Moreover, in data set [3], the inhibition entry is “Active”. The Papp A→B (usually how fast a substance crosses the layer from the apical side) at 10 µM in data set [9] was determined as 0.677 ×10⁻⁶ cm/s. The metabolised at 2 h, 1 µM in data set [4] came to 6%. For the same compound, in data set [10], the apparent permeability from apical to basolateral (Papp A→B) at 5 µM is 0.839 ×10⁻⁶ cm/s.
